Active and inactive are the calls of the source. The calls are words filed in the database; no cut-off is given here.
Columns and labels:
Mus musculus [1] = assay: Anticonvulsant activity in albino CF1 mouse assessed as protection against maximal electroshock-induced seizures at 30 mg/kg, ip after 4 hrs; format: functional, organism-based; set-up: dose 30 mg/kg
Procedure, shortened: (§1)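 Mice dosed ip at 30, 100 or 300 mg/kg, then tested 0.5 h and 4 h after administration in the MES or scMet test. Protection was recorded as animals protected over animals tested. Neurotoxicity was recorded as motor impairment or sedation, as animals affected over animals tested.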

Rattus norvegicus [2] = assay: Anticonvulsant activity in Sprague-Dawley albino rat assessed as protection against maximal electroshock-induced seizures at 100 mg/kg, po after 4 hrs; format: functional, organism-based; set-up: dose 100 mg/kg
Procedure, shortened: (§2)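 Rats dosed orally. Anti-MES protection was scored as animals protected over animals tested at each time after dosing. Neurotoxicity was scored as motor impairment or sedation, as animals affected over animals tested.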

Mus musculus [3] = assay: Anticonvulsant activity in albino CF1 mouse assessed as protection against subcutaneous metrazol-induced seizures at 100 mg/kg, ip after 4 hrs; format: functional, organism-based; set-up: dose 100 mg/kg; procedure, shortened: as §1
Mus musculus [4] = assay: Anticonvulsant activity in albino CF1 mouse assessed as protection against maximal electroshock-induced seizures at 300 mg/kg, ip after 4 hrs; format: functional, organism-based; set-up: dose 300 mg/kg; procedure, shortened: as §1
Mus musculus [5] = assay: Anticonvulsant activity in albino CF1 mouse assessed as protection against subcutaneous metrazol-induced seizures at 300 mg/kg, ip after 4 hrs; format: functional, organism-based; set-up: dose 300 mg/kg; procedure, shortened: as §1
Rattus norvegicus [6] = assay: Anticonvulsant activity in Sprague-Dawley albino rat assessed as protection against maximal electroshock-induced seizures at 30 mg/kg, po after 15 mins; format: functional, organism-based; set-up: dose 30 mg/kg; procedure, shortened: as §2
Mus musculus [7] = assay: Neurotoxicity in albino CF1 mouse assessed as minimal motor impairment at 30 mg/kg, ip after 4 hrs by rotarod test; format: toxicity, organism-based; set-up: dose 30 mg/kg, route intraperitoneal; settings: in vivo; procedure, shortened: as §1
Mus musculus [8] = assay: Anticonvulsant activity in albino CF1 mouse assessed as protection against subcutaneous metrazol-induced seizures at 30 mg/kg, ip after 4 hrs; format: functional, organism-based; set-up: dose 30 mg/kg; procedure, shortened: as §1
Rattus norvegicus [9] = assay: Anticonvulsant activity in Sprague-Dawley albino rat assessed as protection against maximal electroshock-induced seizures at 100 mg/kg, po after 30 mins; format: functional, organism-based; set-up: dose 100 mg/kg; procedure, shortened: as §2
Rattus norvegicus [10] = assay: Anticonvulsant activity in po dosed Sprague-Dawley albino rat assessed as protection against subcutaneous metrazol-induced seizures; format: functional
Procedure, shortened: (§3)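 Quantitative testing: rats dosed orally or ip in MES and scMet tests, and mice dosed ip, including the 6 Hz (32 mA) psychomotor seizure test. ED50 and TD50 were reported in mg/kg with ranges in parentheses. Protective index was calculated as TD50/ED50.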

Mus musculus [11] = assay: Neurotoxicity in albino CF1 mouse assessed as minimal motor impairment at 300 mg/kg, ip after 4 hrs by rotarod test; format: toxicity, organism-based; set-up: dose 300 mg/kg, route intraperitoneal; settings: in vivo; procedure, shortened: as §1
Rattus norvegicus [12] = assay: Anticonvulsant activity in Sprague-Dawley albino rat assessed as protection against maximal electroshock-induced seizures at 30 mg/kg, po after 2 hrs; format: functional, organism-based; set-up: dose 30 mg/kg; procedure, shortened: as §2
Rattus norvegicus [13] = assay: Neurotoxicity in pilocarpine-induced status epilepticus Sprague-Dawley albino rat model assessed as minimal motor impairment at 100 mg/kg, ip after 0.5 hrs by rotarod test; format: toxicity, organism-based; set-up: dose 100 mg/kg, route intraperitoneal; settings: in vivo
Mus musculus [14] = assay: Anticonvulsant activity in albino CF1 mouse assessed as protection against maximal electroshock-induced seizures at 300 mg/kg, ip after 0.5 hrs; format: functional, organism-based; set-up: dose 300 mg/kg; procedure, shortened: as §1
Rattus norvegicus [15] = assay: Neurotoxicity in Sprague-Dawley albino rat assessed as minimal motor impairment at 30 mg/kg, po by rotarod test; format: toxicity, organism-based; set-up: dose 30 mg/kg, route oral; settings: in vivo; procedure, shortened: as §2
Rattus norvegicus [16] = assay: Protective index, ratio of TD50 for po dosed Sprague-Dawley albino rat by rotarod test to ED50 for po dosed Sprague-Dawley albino rat by maximal electroshock seizures test; format: functional
Procedure, shortened: (§4)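 Protective index calculated as TD50/ED50, with TD50 and ED50 taken from the same species and dosing route.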

Mus musculus [17] = assay: Anticonvulsant activity in albino CF1 mouse assessed as protection against subcutaneous metrazol-induced seizures at 300 mg/kg, ip after 0.5 hrs; format: functional, organism-based; set-up: dose 300 mg/kg; procedure, shortened: as §1
Rattus norvegicus [18] = assay: Neurotoxicity in pilocarpine-induced status epilepticus Sprague-Dawley albino rat model assessed as minimal motor impairment at 300 mg/kg, ip after 4 hrs by rotarod test; format: toxicity, organism-based; set-up: dose 300 mg/kg, route intraperitoneal; settings: in vivo
Procedure, shortened: (§5)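 Rat pilocarpine status epilepticus model: test carbamate given at 0 or 30 min after the first observed Racine stage 3 motor seizure, which marks SE onset. Neurotoxicity was scored within the same model.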

Rattus norvegicus [19] = assay: Neurotoxicity in pilocarpine-induced status epilepticus Sprague-Dawley albino rat model assessed as minimal motor impairment at 100 mg/kg, ip after 1 hr by rotarod test; format: toxicity, organism-based; set-up: dose 100 mg/kg, route intraperitoneal; settings: in vivo
Mus musculus [20] = assay: Neurotoxicity in albino CF1 mouse assessed as minimal motor impairment at 30 mg/kg, ip after 0.5 hrs by rotarod test; format: toxicity, organism-based; set-up: dose 30 mg/kg, route intraperitoneal; settings: in vivo; procedure, shortened: as §1
Mus musculus [21] = assay: Neurotoxicity in albino CF1 mouse assessed as minimal motor impairment at 100 mg/kg, ip after 4 hrs by rotarod test; format: toxicity, organism-based; set-up: dose 100 mg/kg, route intraperitoneal; settings: in vivo; procedure, shortened: as §1
Mus musculus [22] = assay: Anticonvulsant activity in albino CF1 mouse assessed as protection against subcutaneous metrazol-induced seizures at 30 mg/kg, ip after 0.5 hrs; format: functional, organism-based; set-up: dose 30 mg/kg; procedure, shortened: as §1
Rattus norvegicus [23] = assay: Anticonvulsant activity in Sprague-Dawley albino rat assessed as protection against maximal electroshock-induced seizures at 30 mg/kg, po after 1 hr; format: functional, organism-based; set-up: dose 30 mg/kg; procedure, shortened: as §2
Rattus norvegicus [24] = assay: Neurotoxicity in pilocarpine-induced status epilepticus Sprague-Dawley albino rat model assessed as minimal motor impairment at 300 mg/kg, ip after 2 hrs by rotarod test; format: toxicity, organism-based; set-up: dose 300 mg/kg, route intraperitoneal; settings: in vivo; procedure, shortened: as §5
Rattus norvegicus [25] = assay: Neurotoxicity in pilocarpine-induced status epilepticus Sprague-Dawley albino rat model assessed as minimal motor impairment at 300 mg/kg, ip after 0.5 hrs by rotarod test; format: toxicity, organism-based; set-up: dose 300 mg/kg, route intraperitoneal; settings: in vivo; procedure, shortened: as §5
Rattus norvegicus [26] = assay: Anticonvulsant activity in Sprague-Dawley albino rat assessed as protection against maximal electroshock-induced seizures at 30 mg/kg, po after 4 hrs; format: functional, organism-based; set-up: dose 30 mg/kg; procedure, shortened: as §2
Rattus norvegicus [27] = assay: Neurotoxicity in pilocarpine-induced status epilepticus Sprague-Dawley albino rat model assessed as minimal motor impairment at 100 mg/kg, ip after 4 hrs by rotarod test; format: toxicity, organism-based; set-up: dose 100 mg/kg, route intraperitoneal; settings: in vivo
Rattus norvegicus [28] = assay: Neurotoxicity in Sprague-Dawley albino rat assessed as minimal motor impairment at 100 mg/kg, po by rotarod test; format: toxicity, organism-based; set-up: dose 100 mg/kg, route oral; settings: in vivo; procedure, shortened: as §2
Mus musculus [29] = assay: Anticonvulsant activity in albino CF1 mouse assessed as protection against maximal electroshock-induced seizures at 100 mg/kg, ip after 4 hrs; format: functional, organism-based; set-up: dose 100 mg/kg; procedure, shortened: as §1
Rattus norvegicus [30] = assay: Anticonvulsant activity in po dosed Sprague-Dawley albino rat assessed as protection against maximal electroshock-induced seizures; format: functional; procedure, shortened: as §3
Mus musculus [31] = assay: Anticonvulsant activity in albino CF1 mouse assessed as protection against maximal electroshock-induced seizures at 30 mg/kg, ip after 0.5 hrs; format: functional, organism-based; set-up: dose 30 mg/kg; procedure, shortened: as §1
Mus musculus [32] = assay: Anticonvulsant activity in albino CF1 mouse assessed as protection against maximal electroshock-induced seizures at 100 mg/kg, ip after 0.5 hrs; format: functional, organism-based; set-up: dose 100 mg/kg; procedure, shortened: as §1
Mus musculus [33] = assay: Anticonvulsant activity in albino CF1 mouse assessed as protection against subcutaneous metrazol-induced seizures at 100 mg/kg, ip after 0.5 hrs; format: functional, organism-based; set-up: dose 100 mg/kg; procedure, shortened: as §1
Rattus norvegicus [34] = assay: Anticonvulsant activity in Sprague-Dawley albino rat assessed as protection against maximal electroshock-induced seizures at 30 mg/kg, po after 30 mins; format: functional, organism-based; set-up: dose 30 mg/kg; procedure, shortened: as §2
[35] = Neurotoxicity in po dosed Sprague-Dawley albino rat assessed as minimal motor impairment by rotarod test; format: toxicity, organism-based; settings: in vivo
Procedure, shortened: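 Rats dosed orally; 4 rats per time point after dosing. Neurotoxicity was scored as motor impairment or sedation and reported as number of animals affected over number tested.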

Rattus norvegicus [36] = assay: Neurotoxicity in pilocarpine-induced status epilepticus Sprague-Dawley albino rat model assessed as minimal motor impairment at 300 mg/kg, ip after 0.25 hr by rotarod test; format: toxicity, organism-based; set-up: dose 300 mg/kg, route intraperitoneal; settings: in vivo; procedure, shortened: as §5
Mus musculus [37] = assay: Neurotoxicity in albino CF1 mouse assessed as minimal motor impairment at 300 mg/kg, ip after 0.5 hrs by rotarod test; format: toxicity, organism-based; set-up: dose 300 mg/kg, route intraperitoneal; settings: in vivo; procedure, shortened: as §1
Rattus norvegicus [38] = assay: Protective index, ratio of TD50 for po dosed Sprague-Dawley albino rat by rotarod test to ED50 for po dosed Sprague-Dawley albino rat by subcutaneous metrazol seizures test; format: functional; procedure, shortened: as §4
Rattus norvegicus [39] = assay: Neurotoxicity in pilocarpine-induced status epilepticus Sprague-Dawley albino rat model assessed as minimal motor impairment at 100 mg/kg, ip after 2 hrs by rotarod test; format: toxicity, organism-based; set-up: dose 100 mg/kg, route intraperitoneal; settings: in vivo
Rattus norvegicus [40] = assay: Neurotoxicity in pilocarpine-induced status epilepticus Sprague-Dawley albino rat model assessed as minimal motor impairment at 300 mg/kg, ip after 1 hr by rotarod test; format: toxicity, organism-based; set-up: dose 300 mg/kg, route intraperitoneal; settings: in vivo; procedure, shortened: as §5

Structure (SMILES): CCCC(CCC)COC(N)=O
- Activity (Mus musculus [1]): inactive
- Activity (Rattus norvegicus [2]): inactive
- Activity (Mus musculus [3]): inactive
- Activity (Mus musculus [4]): Active
- Activity (Mus musculus [5]): Active
- Activity (Rattus norvegicus [6]): inactive
- Activity (Mus musculus [7]): Non-toxic
- Activity (Mus musculus [8]): inactive
- Activity (Rattus norvegicus [9]): Active
- ED50 (Rattus norvegicus [10]): > 125 mg/kg
- Activity (Mus musculus [11]): Toxic
- Activity (Rattus norvegicus [12]): inactive
- Activity (Rattus norvegicus [13]): Non-toxic
- Activity (Mus musculus [14]): Active
- Activity (Rattus norvegicus [15]): Non-toxic
- Ratio TD50/ED50 (Rattus norvegicus [16]): >14
- Activity (Mus musculus [17]): Active
- Activity (Rattus norvegicus [18]): Toxic
- Activity (Rattus norvegicus [19]): Non-toxic
- Activity (Mus musculus [20]): Non-toxic
- Activity (Mus musculus [21]): Non-toxic
- Activity (Mus musculus [22]): inactive
- Activity (Rattus norvegicus [23]): inactive
- Activity (Rattus norvegicus [24]): Toxic
- Activity (Rattus norvegicus [25]): Toxic
- Activity (Rattus norvegicus [26]): inactive
- Activity (Rattus norvegicus [27]): Non-toxic
- Activity (Rattus norvegicus [28]): Non-toxic
- Activity (Mus musculus [29]): inactive
- ED50 (Rattus norvegicus [30]): 35 mg/kg
- Activity (Mus musculus [31]): inactive
- Activity (Mus musculus [32]): Active
- Activity (Mus musculus [33]): inactive
- Activity (Rattus norvegicus [34]): inactive
- TD50 [35]: > 500 mg/kg
- Activity (Rattus norvegicus [36]): Toxic
- Activity (Mus musculus [37]): Toxic
- Ratio TD50/ED50 (Rattus norvegicus [38]): >4
- Activity (Rattus norvegicus [39]): Non-toxic
- Activity (Rattus norvegicus [40]): Toxic

Source: ChEMBL document CHEMBL2086252, “Syntheses and evaluation of anticonvulsant activity of novel branched alkyl carbamates” (J Med Chem, 2012)
